Published values collected from several papers.
Each line is one published result; the experiments were not run side by side.
CHRM2: Muscarinic acetylcholine receptor M2 (CHRM2, Homo sapiens, UniProt P08172)
PTGES: Prostaglandin E synthase (PTGES, Homo sapiens, UniProt O14684)

CC(C)(C)[C@H](NC(=O)C(F)(F)F)C(=O)N1C[C@H]2[C@@H]([C@H]1C(=O)N[C@H](C#N)C[C@@H]1CCNC1=O)C2(C)C  Ki (Organic anion transporter 3 (SLC22A8, Homo sapiens, UniProt Q8TCC7); transporter uptake; inhibitor): 521 µM
CCCCCCCCCCCCNCCCc1ccc([N+](=O)[O-])cc1  Ki (CHRM2; ligand displacement; radioligand): 5.6 µM
CC(C)C[C@H](NC(=O)CNC(=O)[C@H](C)NC(=O)c1ccc(S[C@@H]2O[C@H](CO)[C@H](O)[C@H](O)[C@H]2O)cc1)C(=O)N[C@@H](C)C(=O)N[C@H]1CCN(c2cc3c(cc2F)c(=O)c(C(=O)O)cn3C2CC2)C1  Ki (PA-I galactophilic lectin (lecA, Pseudomonas aeruginosa, UniProt Q05097); ligand displacement; FP): 12 µM
CCCCCc1cc(O)c2c(c1)OC(C)(C)c1ccc(C)cc1-2  IC50 (PTGES; enzyme activity; inhibitor): > 10 µM
CCCCCCCNCCCc1ccc([N+](=O)[O-])cc1  Ki (CHRM2; ligand displacement; radioligand): 3.2 µM
CC(C)[N+](C)(CCC(C(N)=O)(c1ccccc1)c1ccccc1)C(C)C  IC50 (CHRM2; ligand displacement; radioligand): 0.007 µM
CCCCCc1cc(O)c2c(c1)OC(C)(C)[C@@H]1CCC(C)=C[C@@H]21  IC50 (PTGES; enzyme activity; inhibitor): > 10 µM
CC(C)C[C@H](NC(=O)[C@H](Cc1ccccc1)NC(=O)[C@H](Cc1ccc(O)cc1)NC(=O)CNC(=O)[C@H](CCCCN)NC(=O)[C@H](CO)NC(=O)[C@H](CCC(N)=O)NC(=O)CNC(=O)[C@@H](NC(=O)[C@H](CO)NC(=O)[C@@H]1CCCN1C(=O)[C@H](CO)NC(=O)[C@H](CCC(N)=O)NC(=O)[C@H](Cc1ccc(O)cc1)NC(=O)[C@H](CCC(=O)O)NC(=O)[C@H](C)NC(=O)[C@H](CCCCN)NC(=O)[C@@H](N)Cc1ccccc1)C(C)C)C(=O)N[C@@H](Cc1ccccc1)C(=O)N[C@@H](CCCNC(=N)N)C(=O)N1CCC[C@H]1C(=O)N[C@@H](CCCNC(=N)N)C(=O)N[C@@H](CC(N)=O)C(N)=O  EC50 (Neuromedin-U receptor 1 (Mus musculus, UniProt O55040); β-arrestin recruitment; agonist): 0.000501 µM
